Calls of active or inactive are those of the source. The calls are words filed in the database; no cut-off is given here. Bounds are passed on as bounds.

Series [1] is described as follows: Drug concentration in wildtype mouse plasma at 75 ppm administered as rodent chow starting from 1.5 months and measured after 5 months. The series is classed as ADME, cell-free. The note with it: route po, time 3.5 months. In outline: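 WT or 5xFAD mice were fed PLX3397 in AIN-76A chow at 600 ppm or 75 ppm from 1.5 to 5 months of age. Terminal brain and plasma drug concentrations were determined at study end.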

The target of series [2] is Tyrosine-protein kinase Mer (Homo sapiens, UniProt Q12866). Briefly: Inhibition of MERTK (unknown origin).
Tyrosine-protein kinase Mer, sequence (Q12866 whole entry): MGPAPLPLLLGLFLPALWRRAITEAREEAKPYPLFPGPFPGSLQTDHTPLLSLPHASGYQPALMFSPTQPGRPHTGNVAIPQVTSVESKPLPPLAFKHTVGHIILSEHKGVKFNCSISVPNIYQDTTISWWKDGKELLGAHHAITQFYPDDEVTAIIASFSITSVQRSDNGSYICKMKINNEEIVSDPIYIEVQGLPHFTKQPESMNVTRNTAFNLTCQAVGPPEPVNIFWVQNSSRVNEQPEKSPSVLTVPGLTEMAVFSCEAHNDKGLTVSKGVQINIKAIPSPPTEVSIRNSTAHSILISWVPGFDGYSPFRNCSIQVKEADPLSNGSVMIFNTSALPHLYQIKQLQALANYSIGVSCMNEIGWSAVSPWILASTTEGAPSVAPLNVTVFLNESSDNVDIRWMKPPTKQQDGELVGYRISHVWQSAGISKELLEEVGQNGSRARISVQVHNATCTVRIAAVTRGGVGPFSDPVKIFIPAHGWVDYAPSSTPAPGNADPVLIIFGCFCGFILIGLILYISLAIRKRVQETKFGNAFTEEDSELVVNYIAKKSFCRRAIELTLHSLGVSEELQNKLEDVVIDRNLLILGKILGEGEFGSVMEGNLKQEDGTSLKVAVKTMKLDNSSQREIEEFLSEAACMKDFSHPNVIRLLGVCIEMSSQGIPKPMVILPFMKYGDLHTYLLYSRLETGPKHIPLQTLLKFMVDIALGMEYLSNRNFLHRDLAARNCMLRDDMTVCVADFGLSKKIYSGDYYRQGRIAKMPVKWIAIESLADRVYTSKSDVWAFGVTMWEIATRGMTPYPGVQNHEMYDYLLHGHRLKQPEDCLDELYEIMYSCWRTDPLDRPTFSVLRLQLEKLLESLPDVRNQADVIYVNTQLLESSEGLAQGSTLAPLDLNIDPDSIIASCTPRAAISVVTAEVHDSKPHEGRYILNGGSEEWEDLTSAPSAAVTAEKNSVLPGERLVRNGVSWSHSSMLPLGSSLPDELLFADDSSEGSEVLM
Series [3] in a line: Effect on Cx3cr1 gene expression in 5XFAD mouse cortex at 1200 ppm administered as rodent chow starting from 1.5 months and measured after 7 months by RNA-Seq analysis (reference value: 15.803 to 19.787). The note with it: route po, time 5.5 months, 4015 h. It counts as functional.
Series [4] deals with Mus musculus. Briefly: Antialzheimer activity in 5XFAD mouse assessed as pyroglutamte-3 immunoreactivity in thalamus at 1200 ppm administered as rodent chow for 24 weeks by immunolabeling based confocal microscopic analysis. The series is classed as functional, organism-based. The note with it: route po.
Series [5] has as its system Mus musculus. The series can be described thus: Antialzheimer activity in 5XFAD mouse assessed as time spent in center zone at 1200 ppm administered as rodent chow for 10 to 24 weeks by Open field test (reference value: 14.9 to 130.9 sec). The series is classed as functional. The note with it: route po, time 10-24 weeks.
In series [6] the test system is Mus musculus. Briefly: Prevention of Tgfb1 gene upregulation in 5XFAD mouse hippocampus at 1200 ppm administered as rodent chow starting from 1.5 months and measured after 7 months by Nanostring analysis. It counts as functional, tissue-based. The note with it: route po, time 5.5 months.
For series [7], the system named is Mus musculus. The series can be described thus: Antialzheimer activity in 5XFAD mouse assessed as average diameter of claudin-5 blood vessels in Thio-S negative retro spinal cortex at 1200 ppm administered as rodent chow starting from 1.5 months and measured after 4 months by immunolabeling analysis. It counts as functional. The note with it: route po, time 2.5 months, 1825 h.

The nature of series [8]: Effect on Hexb gene expression in wild type mouse cortex at 1200 ppm administered as rodent chow starting from 1.5 months and measured after 7 months by RNA-Seq analysis (reference value: 38.813 to 48.079). The series is classed as functional. Conditions: route po, time 5.5 months, 4015 h.
The target of series [9] is Cyclin-dependent kinase 1/cyclin B1 (Homo sapiens, UniProt P06493). Briefly: Inhibition of CDK1/CyclinB (unknown origin). The series is classed as protein-complex assay.
Cyclin-dependent kinase 1/cyclin B1, sequence (P06493 whole entry): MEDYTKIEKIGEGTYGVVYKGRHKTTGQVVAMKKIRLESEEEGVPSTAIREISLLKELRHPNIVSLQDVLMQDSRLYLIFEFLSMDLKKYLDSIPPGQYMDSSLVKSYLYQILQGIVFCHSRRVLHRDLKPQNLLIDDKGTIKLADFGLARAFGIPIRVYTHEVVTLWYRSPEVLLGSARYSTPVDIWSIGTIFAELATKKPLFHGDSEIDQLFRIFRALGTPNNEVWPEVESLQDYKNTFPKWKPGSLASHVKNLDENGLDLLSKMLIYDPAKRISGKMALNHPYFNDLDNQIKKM
Cyclin-dependent kinase 1/cyclin B1, sequence (P14635 whole entry, further chain): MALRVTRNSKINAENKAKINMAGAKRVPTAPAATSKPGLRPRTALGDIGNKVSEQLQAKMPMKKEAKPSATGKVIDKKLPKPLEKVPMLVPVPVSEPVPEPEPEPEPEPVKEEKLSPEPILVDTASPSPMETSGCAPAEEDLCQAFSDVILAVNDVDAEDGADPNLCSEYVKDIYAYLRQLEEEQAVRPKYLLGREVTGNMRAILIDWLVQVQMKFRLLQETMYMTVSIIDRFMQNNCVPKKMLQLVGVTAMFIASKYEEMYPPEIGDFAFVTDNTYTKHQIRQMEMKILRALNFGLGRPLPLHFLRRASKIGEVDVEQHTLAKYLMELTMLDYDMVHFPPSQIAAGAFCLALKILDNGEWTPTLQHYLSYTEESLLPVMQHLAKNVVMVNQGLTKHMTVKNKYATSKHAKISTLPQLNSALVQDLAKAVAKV
In series [10] the test system is Mus musculus. The series can be described thus: Antialzheimer activity in 5XFAD mouse assessed as alteration in plaque morphology in cortex at 1200 ppm administered as rodent chow starting from 1.5 months and measured after 7 months by Thio-S labeling based confocal microscopic analysis. The series is classed as functional, organism-based. The note with it: route po, time 5.5 months.

The test system of series [11] is Mus musculus. The series can be described thus: Prevention of Itgam gene upregulation in 5XFAD mouse hippocampus at 1200 ppm administered as rodent chow starting from 1.5 months and measured after 7 months by Nanostring analysis. The series is classed as functional, tissue-based. The note with it: route po, time 5.5 months.
Series [12] can be described thus: Effect on Ctsz gene expression in 5XFAD mouse thalamus at 1200 ppm administered as rodent chow starting from 1.5 months and measured after 7 months by RNA-Seq analysis (reference value: 23.715 to 34.765 RPKM). The series is classed as functional. The note with it: route po, time 5.5 months, 4015 h.
Series [13] is described as follows: Effect on Zfp286 gene expression in wildtype mouse hippocampus assessed as percent change in Reads Per kilo base per Million mapped reads at 1200 ppm administered as rodent chow starting from 1.5 months and measured after 7 months by RNA-Seq analysis (reference value: 85.126 to 114.292 %). The series is classed as functional. Conditions: route po, time 5.5 months, 4015 h.

The nature of series [14]: Effect on Csf1r RPKM gene expression in 5XFAD mouse thalamus at 1200 ppm administered as rodent chow starting from 1.5 months and measured after 7 months by RNA-Seq analysis (reference value: 27.112 to 32.871 RPKM). It counts as functional. The note with it: route po, time 5.5 months, 4015 h.
Series [15] can be described thus: Toxicity in wildtype mouse assessed as time spent in center zone at 1200 ppm administered as rodent chow for 10 to 24 weeks by Open field test (reference value: 32.4 to 76.1 sec). Conditions: in vivo, po, time 10-24 weeks.
Series [16] can be described thus: Effect on Siglech gene expression in wild type mouse thalamus at 1200 ppm administered as rodent chow starting from 1.5 months and measured after 7 months by RNA-Seq analysis (reference value: 2.864 to 4.605 RPKM). The series is classed as functional. The note with it: route po, time 5.5 months, 4015 h.
Series [17] is described as follows: Effect on Clec7a gene expression in wild type mouse thalamus at 1200 ppm administered as rodent chow starting from 1.5 months and measured after 7 months by RNA-Seq analysis (reference value: 0.095 to 0.586 RPKM). The note with it: route po, time 5.5 months, 4015 h. The series is classed as functional. In outline: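 WT and 5xFAD mice were treated with 1200 ppm PLX5622 chow or control chow from 1.5 to 7 months of age. Brains were microdissected into cortex, hippocampus and thalamus, and RNA was extracted from tissue powder. Whole-transcriptome RNA-Seq libraries were sequenced, with n = 4 per group per region (48 samples).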

Series [18] addresses Calcium/calmodulin-dependent protein kinase type II subunit beta (Homo sapiens, UniProt Q13554). The series can be described thus: Inhibition of CAMK2B (unknown origin).
Series [19] deals with Mus musculus. Briefly: Effect on circulating leukocytes in wildtype mouse assessed as percentage of CD45+/PI- cells expressing CD11c at 1200 ppm administered as rodent chow for 10 to 24 weeks (reference value: 34.7 to 54.3 %). The series is classed as functional. The note with it: route po, time 10-24 weeks.
Series [20] has as its target Tyrosine-protein kinase Lyn (Homo sapiens, UniProt P07948). Briefly: Inhibition of LYN_A (unknown origin).
The subject of series [21] is Mus musculus. The series can be described thus: Antialzheimer activity in 5XFAD mouse assessed as average diameter of claudin-5 blood vessels in Thio-S positive retro spinal cortex at 1200 ppm administered as rodent chow starting from 1.5 months and measured after 4 months by immunolabeling analysis. It counts as functional. Conditions: route po, time 2.5 months, 1825 h.

Series [22] deals with Tyrosine-protein kinase SYK (Homo sapiens, UniProt P43405). Briefly: Inhibition of SYK (unknown origin).
For series [23], the system named is Mus musculus. Briefly: Antialzheimer activity in 5XFAD mouse assessed as amyloidbeta40 level in detergent soluble cortex fraction measured per microgram protein at 1200 ppm administered as rodent chow starting from 1.5 months and measured after 4 months by ELISA (reference value: 0 to 0.089 pg). The series is classed as functional. The note with it: route po, time 2.5 months, 1825 h. The method in brief:
(§1)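 PLX5622 at 1200 ppm in chow given to 5xFAD mice from 1.5 months to 4 or 7 months of age; cortex and thalamus homogenized in TPER (detergent-soluble), pellets re-homogenized in 70% formic acid and spun 100,000 g, 1 h, 4 °C (insoluble); protein by Bradford/Lowry; Aβ species measured by Meso Scale electrochemiluminescence immunoassay, normalized to protein; n = 7–8 per group at 7 months.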
(In general: ELISA stands for enzyme-linked immunosorbent assay.)

The test system of series [24] is Mus musculus. Briefly: Antialzheimer activity in 5XFAD mouse assessed as amyloidbeta42 level in detergent insoluble thalamus fraction measured per microgram protein at 1200 ppm administered as rodent chow starting from 1.5 months and measured after 4 months by ELISA (reference value: 181082 to 7435203 pg). The series is classed as functional. Conditions: route po, time 2.5 months, 1825 h. In outline:
as §1

Series [25] deals with Mus musculus. Briefly: Antialzheimer activity in 5XFAD mouse assessed as iron reactivity by measuring hemosiderin intensity of prussian blue staining in […] cortex at 1200 ppm administered as rodent chow starting from 1.5 months and measured after 4 months by confocal microscopic analysis (reference value: 0.1 to 8.816 a.u.). Conditions: route po, time 2.5 months, 1825 h. It counts as functional. The method in brief: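 Wild-type or 5xFAD mice fed PLX5622 (1200 ppm) in AIN-76A chow from 1.5 months of age, examined in 4- and 7-month-old cohorts. Brain sections stained with a Prussian blue kit per kit instructions to detect iron deposits (microbleeds).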

The test system of series [26] is Mus musculus. Briefly: Antialzheimer activity in 5XFAD mouse assessed as amyloidbeta42 level in detergent soluble cortex fraction measured per microgram protein at 1200 ppm administered as rodent chow starting from 1.5 months and measured after 7 months by ELISA (reference value: 0 to 0.239 pg). It counts as functional. Conditions: route po, time 5.5 months, 4015 h. The method in brief:
as §1

Calcium/calmodulin-dependent protein kinase type II subunit beta, sequence (Q13554 whole entry): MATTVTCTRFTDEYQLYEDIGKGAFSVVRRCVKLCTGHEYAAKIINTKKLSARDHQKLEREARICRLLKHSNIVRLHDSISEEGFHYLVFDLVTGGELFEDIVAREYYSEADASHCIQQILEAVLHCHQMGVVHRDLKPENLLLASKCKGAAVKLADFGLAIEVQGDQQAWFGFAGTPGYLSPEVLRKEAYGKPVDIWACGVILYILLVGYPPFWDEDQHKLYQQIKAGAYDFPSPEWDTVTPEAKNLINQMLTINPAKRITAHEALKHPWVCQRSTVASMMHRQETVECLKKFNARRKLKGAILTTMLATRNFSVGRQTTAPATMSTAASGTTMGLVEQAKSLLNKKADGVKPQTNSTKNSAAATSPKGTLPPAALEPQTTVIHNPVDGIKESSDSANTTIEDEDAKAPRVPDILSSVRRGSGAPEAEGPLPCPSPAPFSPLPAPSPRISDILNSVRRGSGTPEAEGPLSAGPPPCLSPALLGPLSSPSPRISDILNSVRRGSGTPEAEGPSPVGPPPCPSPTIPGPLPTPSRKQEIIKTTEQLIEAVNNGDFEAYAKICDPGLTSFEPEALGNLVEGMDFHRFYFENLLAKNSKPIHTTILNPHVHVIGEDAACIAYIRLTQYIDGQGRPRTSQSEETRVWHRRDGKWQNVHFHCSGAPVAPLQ
Tyrosine-protein kinase Lyn, sequence (P07948 whole entry): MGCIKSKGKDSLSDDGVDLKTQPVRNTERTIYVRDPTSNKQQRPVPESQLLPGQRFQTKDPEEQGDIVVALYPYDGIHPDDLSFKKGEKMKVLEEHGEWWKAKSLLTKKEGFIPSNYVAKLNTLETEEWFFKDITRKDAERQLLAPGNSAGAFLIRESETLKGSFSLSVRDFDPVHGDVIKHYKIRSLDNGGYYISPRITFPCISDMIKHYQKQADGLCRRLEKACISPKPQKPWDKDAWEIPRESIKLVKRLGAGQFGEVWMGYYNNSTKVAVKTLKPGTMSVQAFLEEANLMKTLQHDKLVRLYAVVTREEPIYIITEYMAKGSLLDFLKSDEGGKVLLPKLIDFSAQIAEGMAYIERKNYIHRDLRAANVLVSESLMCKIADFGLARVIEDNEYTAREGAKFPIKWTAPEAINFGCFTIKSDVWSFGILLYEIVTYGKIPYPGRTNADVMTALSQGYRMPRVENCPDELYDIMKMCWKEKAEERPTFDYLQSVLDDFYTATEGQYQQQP

With `FC(F)(F)c1ccc(CNc2ccc(Cc3c[nH]c4ncc(Cl)cc34)cn2)cn1` [PEXIDARTINIB], the concentration at 2555 h in series [1] was found to be 12 µM.
On to `COc1ncc(F)cc1CNc1ccc(Cc2c[nH]c3ncc(C)cc23)c(F)n1` [PLX-5622], for which the IC50 in series [2], in series [9], in [18], in series [20] and in series [22] was more than 1 µM throughout. For the same compound, the Activity in series [3] is 0.341 RPKM; in [7], 1.786 um; in series [8] it was 8.715 RPKM; in series [12] it was 13.618 RPKM; in [13] it was 76.544%; in [14], 0.221 RPKM. In addition, the Activity turned out to be 0 RPKM in series [16]; 0 RPKM in [17]; 31.4% in series [19]; 4.447 um in series [21]; 0 pg in series [23]; 117968.4 pg in [24]. Moreover, in [26], the Activity turned out to be 0 pg. For the same compound, the outcome in series [4], in series [6], in series [10] and in [11] was Active. Further, the Time was found to be 32.4 s in series [5] and 12.7 s in series [15]. Besides, the Flu intensity in [25] is recorded as 6.682 a.u.
